Test results published in ChEMBL document CHEMBL1136168, “Novel 3-O-acyl mesquitol analogues as free-radical scavengers and enzyme inhibitors: synthesis, biological evaluation and structure-activity relationship” (Bioorg Med Chem Lett, 2003).

How the values were obtained:
[1] = Inhibition of yeast Alpha-glucosidase; set-up: species or system Saccharomyces cerevisiae
How it was run: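 Yeast α-glucosidase (0.74 u/mL) in 100 mM phosphate pH 7.0 with BSA and 0.20% sodium azide. DMSO sample incubated with enzyme 5 min, A405 zero read. Substrate added, 10 min at 26–28 °C, A405 re-read; increase used for % inhibition. Triplicates; IC50 by linear regression.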

[2] = Free radical scavenging assessed as ABTS (2,2'-azinobis-(3-ethyl benz) thiazoline-6-sulfonic acid) color change
How it was run: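 ABTS radical cation made by reacting 7 mM ABTS diammonium salt with 2.45 mM potassium persulfate overnight in the dark at room temp, then diluted in PBS pH 7.4 to A734 about 0.70. Sample added to diluted ABTS, A734 read within 1 min. Triplicates with blanks and controls. SC50 by linear regression from at least five concentrations.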

[3] = Free radical scavenging assessed as DPPH color reduction
How it was run: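 DMSO sample mixed in microplate with 0.1 M Tris-HCl pH 7.4 and 0.5 mM DPPH in absolute ethanol. Incubated 20 min in the dark, A517 read. Scavenging taken as % decolorization versus solvent control. SC50 by linear regression from at least five concentrations in triplicate.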

[4] = target: T1, Xanthine dehydrogenase/oxidase (Homo sapiens, UniProt P47989); assay: Inhibition of Xanthine oxidase; assay type: single protein
T1 sequence (P47989 whole entry): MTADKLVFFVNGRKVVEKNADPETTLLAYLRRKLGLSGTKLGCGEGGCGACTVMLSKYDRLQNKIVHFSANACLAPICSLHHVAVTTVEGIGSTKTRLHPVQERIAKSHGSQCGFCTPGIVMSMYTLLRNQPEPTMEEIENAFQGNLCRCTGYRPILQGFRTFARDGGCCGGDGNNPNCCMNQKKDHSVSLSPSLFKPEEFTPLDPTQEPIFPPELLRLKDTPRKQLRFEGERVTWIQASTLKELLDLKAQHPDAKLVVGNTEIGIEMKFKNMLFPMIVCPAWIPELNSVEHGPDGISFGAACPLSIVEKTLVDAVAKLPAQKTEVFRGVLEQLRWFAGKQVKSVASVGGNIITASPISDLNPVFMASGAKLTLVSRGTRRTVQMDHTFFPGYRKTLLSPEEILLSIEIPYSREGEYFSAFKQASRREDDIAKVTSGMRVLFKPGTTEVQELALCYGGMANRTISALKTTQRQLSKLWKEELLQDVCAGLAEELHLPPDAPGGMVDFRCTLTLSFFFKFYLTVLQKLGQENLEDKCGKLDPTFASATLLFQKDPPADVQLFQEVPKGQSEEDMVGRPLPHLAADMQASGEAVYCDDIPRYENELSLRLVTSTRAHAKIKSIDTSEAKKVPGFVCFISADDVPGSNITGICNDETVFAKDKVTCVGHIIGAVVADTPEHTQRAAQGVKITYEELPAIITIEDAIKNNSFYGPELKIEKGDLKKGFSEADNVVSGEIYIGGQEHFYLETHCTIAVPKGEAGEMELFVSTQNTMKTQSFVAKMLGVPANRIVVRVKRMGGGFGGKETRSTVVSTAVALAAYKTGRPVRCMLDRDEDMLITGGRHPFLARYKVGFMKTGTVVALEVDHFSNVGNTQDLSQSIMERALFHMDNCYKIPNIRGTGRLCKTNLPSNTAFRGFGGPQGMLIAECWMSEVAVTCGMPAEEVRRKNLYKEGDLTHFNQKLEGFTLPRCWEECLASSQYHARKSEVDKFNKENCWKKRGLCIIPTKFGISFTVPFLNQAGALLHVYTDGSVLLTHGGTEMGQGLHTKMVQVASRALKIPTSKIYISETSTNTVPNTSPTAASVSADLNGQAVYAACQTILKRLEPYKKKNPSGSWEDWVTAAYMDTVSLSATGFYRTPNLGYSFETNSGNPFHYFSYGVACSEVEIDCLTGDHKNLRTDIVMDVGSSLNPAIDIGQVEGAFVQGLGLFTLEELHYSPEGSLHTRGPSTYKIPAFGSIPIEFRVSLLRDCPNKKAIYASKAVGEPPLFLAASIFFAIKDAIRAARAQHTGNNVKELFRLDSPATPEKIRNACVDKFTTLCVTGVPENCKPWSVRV
How it was run: (§1)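 DMSO sample preincubated 15 min with xanthine oxidase (1 u/mL stock) in […] phosphate buffer pH 7.5. Started with 0.15 mM xanthine, run 30 min at 29 °C, stopped with 1 N HCl, A290 read. Triplicates; % inhibition versus solvent control; IC50 by linear regression.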

[5] = target: T1, Xanthine dehydrogenase/oxidase; assay: Inhibitory concentration against Xanthine oxidase; Not active at 50 ug/mL concentration; assay type: single protein
How it was run: as §1, with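 “read. Compound blanks had HCl added before enzyme.” for “read.”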

CC(=O)O[C@@H]1Cc2ccc(O)c(O)c2O[C@H]1c1ccc(O)c(O)c1
IC50 [1]: 46.3 µM | SC50 [2]: 13 µM | SC50 [3]: 7.15 µM | IC50 [4]: 150 µM

CCCCCC(=O)O[C@@H]1Cc2ccc(O)c(O)c2O[C@H]1c1ccc(O)c(O)c1
IC50 [1]: 49.3 µM | SC50 [2]: 14.4 µM | SC50 [3]: 6.68 µM | IC50 [4]: 129 µM

CCCCCCCCCCCCCCCC(=O)O[C@@H]1Cc2ccc(O)c(O)c2O[C@H]1c1ccc(O)c(O)c1
IC50 [1]: 9.56 µM | SC50 [2]: 10.1 µM | SC50 [3]: 5.17 µM | IC50 [4]: 94.7 µM

O=C(O[C@@H]1Cc2ccc(O)c(O)c2O[C@H]1c1ccc(O)c(O)c1)c1ccc(F)cc1
IC50 [1]: 32.8 µM | IC50 [5]: Not Active | SC50 [3]: 8.99 µM

Oc1cc(O)c2c(c1)O[C@H](c1ccc(O)c(O)c1)[C@H](O)C2 [(-)-EPICATECHIN]
IC50 [1]: 178 µM | IC50 [5]: Not Active | SC50 [3]: 13.5 µM

CC(C)(Sc1cc(C(C)(C)C)c(O)c(C(C)(C)C)c1)Sc1cc(C(C)(C)C)c(O)c(C(C)(C)C)c1
SC50 [3]: 21.7 µM

O=C(O[C@@H]1Cc2ccc(O)c(O)c2O[C@H]1c1ccc(O)c(O)c1)c1ccccc1Cl
IC50 [1]: 43.3 µM | IC50 [5]: Not Active | SC50 [3]: 7.97 µM

COc1ccc(C(=O)O[C@@H]2Cc3ccc(O)c(O)c3O[C@H]2c2ccc(O)c(O)c2)cc1
IC50 [1]: 67.3 µM | IC50 [5]: Not Active | SC50 [3]: 6.72 µM

CCCCCCCCCCCCCC(=O)O[C@@H]1Cc2ccc(O)c(O)c2O[C@H]1c1ccc(O)c(O)c1
IC50 [1]: 12.6 µM | SC50 [2]: 11.3 µM | SC50 [3]: 7.51 µM | IC50 [4]: 102 µM

CCCCCCCCCC(=O)O[C@@H]1Cc2ccc(O)c(O)c2O[C@H]1c1ccc(O)c(O)c1
IC50 [1]: 13.5 µM | SC50 [2]: 17.5 µM | SC50 [3]: 6.07 µM | IC50 [4]: 112 µM

OC[C@H]1NC[C@H](O)[C@@H](O)[C@@H]1O [DUVOGLUSTAT]
IC50 [1]: 50 µM

CCCC(=O)O[C@@H]1Cc2ccc(O)c(O)c2O[C@H]1c1ccc(O)c(O)c1
IC50 [1]: 46.2 µM | SC50 [2]: 14.1 µM | SC50 [3]: 8.89 µM | IC50 [4]: 139 µM

Oc1ccc([C@@H]2Oc3c(ccc(O)c3O)C[C@H]2O)cc1O
IC50 [1]: 82.3 µM | IC50 [5]: Not Active | SC50 [2]: 14.6 µM | SC50 [3]: 6.72 µM

O=C(O[C@@H]1Cc2ccc(O)c(O)c2O[C@H]1c1ccc(O)c(O)c1)c1ccccc1
IC50 [1]: 77.8 µM | IC50 [5]: Not Active | SC50 [3]: 11.5 µM

Cc1c(C)c2c(c(C)c1O)CCC(C)(C(=O)O)O2 (stereo unspecified)
SC50 [2]: 1.82 µM | SC50 [3]: 15.9 µM

CCCCCCCCCCCCCCCCCC(=O)O[C@@H]1Cc2ccc(O)c(O)c2O[C@H]1c1ccc(O)c(O)c1
IC50 [1]: 54.5 µM | SC50 [2]: 17.8 µM | SC50 [3]: 9.43 µM | IC50 [4]: 156 µM
